{"data": "Assay results from different studies"}
{"SMILES": "CCCCCC/C=C\\CCCCCCCCCC(=O)CP(=O)(O)O", "tested on": "Enterococcus faecalis", "test": "microbial growth", "system": "ATCC33186", "endpoint": "MIC", "result": "12.5 µg/mL"}
{"SMILES": "COc1ccc(N2CCN(C(=O)/C=C/c3ccc4c(c3)C=CC(C)(C)O4)CC2)cc1", "tested on": "rat Primary cortical neuron", "test": "cell growth or viability, MTT", "conditions": "1 µM, 12 h", "endpoint": "viability", "result": "75%"}
{"SMILES": "CCCCCCCC(=O)NP(=O)(O)O", "tested on": "Enterococcus faecalis", "test": "microbial growth", "system": "ATCC33186", "endpoint": "MIC", "result": "> 200 µg/mL"}
{"SMILES": "COc1ccc(NC(=O)/C=C/c2ccc3c(c2)C=CC(C)(C)O3)cc1", "tested on": "rat Primary cortical neuron", "test": "cell growth or viability, MTT", "conditions": "1 µM, 12 h", "endpoint": "viability", "result": "87%"}
{"SMILES": "Nc1ncnc2c([C@@H]3N[C@H](CO)[C@@H](O)[C@H]3O)c[nH]c12", "tested on": "Japanese encephalitis virus", "test": "viral replication, inhibitor", "system": "Vero 76", "conditions": "0.1 µM", "endpoint": "inhibition", "result": "0%"}
{"SMILES": "CCC(CC)COC(=O)[C@H](C)N[P@](=O)(OC[C@H]1O[C@@](C#N)(c2ccc3c(N)ncnn23)[C@H](O)[C@@H]1O)Oc1ccccc1", "tested on": "Human coronavirus 229E", "test": "viral replication", "system": "Calu-3", "endpoint": "IC50", "result": "110 nM"}
{"SMILES": "O=C(CCCCCCCCCCOc1ccccc1)CP(=O)(O)O", "tested on": "Enterococcus faecalis", "test": "microbial growth", "system": "ATCC33186", "endpoint": "MIC", "result": "50 µg/mL"}
{"SMILES": "O=C(Cc1ccc2ccccc2c1)N[C@@H](Cc1ccccc1)C(=O)N[C@H](Cc1ccccc1)C(=O)N[C@@H](Cc1ccc(OP(=O)(O)O)cc1)C(=O)O", "tested on": "HeLa", "test": "cell growth or viability, MTT", "conditions": "48 h", "endpoint": "IC50", "result": "> 500000 nM"}
{"SMILES": "C=CCCCCCCCCC(=O)C(F)(F)P(=O)(O)O", "tested on": "Enterococcus faecalis", "test": "microbial growth", "system": "ATCC33186", "endpoint": "MIC", "result": "> 200 µg/mL"}
{"SMILES": "O=c1cc(OCCCOc2ccnc(SCc3ccc(F)cc3)n2)c2cc(F)ccc2o1", "tested on": "Human coronavirus 229E", "test": "cytopathic effect", "system": "A549", "conditions": "25 µM", "endpoint": "inhibition", "result": "65.8%"}
{"SMILES": "COc1cc2c(cc1O)CCN[C@]21CS[C@@H]2c3c(OC(C)=O)c(C)c4c(c3[C@H](COC1=O)N1[C@@H]2[C@H]2c3c(cc(C)c(OC)c3O)C[C@@H]([C@@H]1C#N)N2C)OCO4", "tested on": "Human coronavirus 229E", "test": "viral replication", "system": "Calu-3", "endpoint": "IC50", "result": "253 nM"}
{"SMILES": "CCOC(=O)C1=C[C@@H](OC(CC)CC)[C@H](NC(C)=O)[C@@H](N)C1", "tested on": "Human coronavirus 229E", "test": "viral replication", "system": "A549", "endpoint": "IC50", "result": "7650 nM"}
{"SMILES": "CC1(C)C=Cc2cc(C(CC(=O)Nc3ccccc3)Nc3ccccc3)ccc2O1 (stereo not drawn)", "tested on": "rat Primary cortical neuron", "test": "cell growth or viability, MTT", "conditions": "1 µM, 12 h", "endpoint": "viability", "result": "> 80%"}
{"SMILES": "CC[C@H](C)C[C@H](C)CCCCCCCCC(=O)N[C@H]1C[C@@H](O)[C@@H](NCCN)NC(=O)[C@@H]2[C@@H](O)CCN2C(=O)[C@H]([C@H](O)CCN)NC(=O)[C@H]([C@H](O)[C@@H](O)c2ccc(O)cc2)NC(=O)[C@@H]2C[C@@H](O)CN2C(=O)[C@H]([C@@H](C)O)NC1=O", "tested on": "Aspergillus fumigatus", "test": "microbial growth, broth dilution", "system": "MF5668", "endpoint": "MIC50", "result": "0.016 µg/mL"}
{"SMILES": "Cc1cccc(CSc2nccc(OCCOc3cc(=O)oc4ccccc34)n2)c1", "tested on": "Human coronavirus 229E", "test": "cytopathic effect", "system": "A549", "conditions": "12.5 µM", "endpoint": "inhibition", "result": "38.1%"}
{"SMILES": "CC[C@@]1(O)C[C@H](O[C@H]2C[C@H](N(C)C)[C@H](O[C@H]3C[C@H](O)[C@H](O[C@H]4CCC(=O)[C@H](C)O4)[C@H](C)O3)[C@H](C)O2)c2c(cc3c(c2O)C(=O)c2c(O)cccc2C3=O)[C@H]1C(=O)OC", "tested on": "Human coronavirus 229E", "test": "viral replication", "system": "Calu-3", "endpoint": "IC50", "result": "2340 nM"}
{"SMILES": "O=C(CCCCC1CCCCC1)CP(=O)(O)O", "tested on": "Enterococcus faecalis", "test": "microbial growth", "system": "ATCC33186", "endpoint": "MIC", "result": "> 200 µg/mL"}
{"SMILES": "CC(C)C[C@H](NC(=O)[C@@H](NC(=O)N[C@@H](Cc1ccccc1)C(=O)O)[C@@H]1CCN=C(N)N1)C(=O)N[C@H](C=O)Cc1ccccc1", "tested on": "Human coronavirus 229E", "test": "viral replication", "system": "Huh7.5", "endpoint": "IC50", "result": "23700 nM"}
